Test [1] concerns Staphylococcus aureus. In words: Antibacterial activity against methicillin-resistant Staphylococcus aureus isolate LY 1999-0053 after 18 hrs by broth microdilution assay. It counts as functional. Conditions: isolate LY 1999-0053, 18 h. Summed up:
(§1)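 Staphylococcus aureus reference strains and methicillin- and daptomycin-resistant isolates tested by MIC according to CLSI guidance (M100-S17), with oxacillin as control. The endpoint is the lowest concentration with no growth in all replicates versus a negative control at 18 h. Values are reported in mmol/L.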

Test [2] concerns Staphylococcus aureus. In words: Antibacterial activity against methicillin-resistant Staphylococcus aureus LAC USA300 after 18 hrs by broth microdilution assay. The class given is functional. Summed up:
as §1
(In general: Dilution methods test growth across graded concentrations, often in twofold steps.)

The subject of test [3] is Staphylococcus aureus. In words: Antibacterial activity against daptomycin-resistant Staphylococcus aureus isolate ST 2014-1288 after 18 hrs by broth microdilution assay. The class given is functional. Conditions: isolate ST 2014-1288, 18 h. In short, it runs like this: as §1
In test [4] the test system is Staphylococcus aureus. In words: Antibacterial activity against Staphylococcus aureus ATCC 29213 after 18 hrs by broth microdilution assay. It counts as functional. Conditions: ATCC 29213, 18 h. In short, it runs like this:
(§2)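 Broth MIC testing on Gram-positive strains followed CLSI M100-S17 recommendations. […] Values are in mmol/L. Amoxicillin was the control for Listeria and Enterococcus strains and oxacillin for S. aureus strains.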

Test [5] has as its system Staphylococcus aureus. Put plainly: Antibacterial activity against methicillin-resistant Staphylococcus aureus isolate HT 2006-1004 after 18 hrs by broth microdilution assay. The class given is functional. To be noted: isolate HT 2006-1004, 18 h. Summed up:
as §1

Test [6] is described as follows: Surfactant property of the compound in water assessed as critical micelle concentration or minimal hydrotropic concentration by platinum rod based tensiometric method. In short, it runs like this:
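Surface tension of aqueous solutions was measured by a rod method based on the Wilhelmy plate. Water was progressively concentrated with a stock surfactant solution at constant volume. At each concentration, readings continued until stable (SD of the last 5 values 0.2 mN/m). MHC or CMC and the plateau γsat were taken from the tension vs concentration curves.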

In test [7] the test system is Enterococcus faecium. In words: Antibacterial activity against Enterococcus faecium CIP 103510 after 18 hrs by broth microdilution assay. The class given is functional. To be noted: CIP 103510, 18 h. In short, it runs like this:
(§3)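 Enterococcus faecium strains (reference, clinical isolates, VanA isolate) tested by MIC following CLSI recommendations (M100-S17), with amoxicillin as control. […] Values are expressed in mmol/L.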

Test [8] has as its system Staphylococcus aureus. Put plainly: Antibacterial activity against daptomycin-resistant Staphylococcus aureus isolate ST 2015-0188 after 18 hrs by broth microdilution assay. The class given is functional. To be noted: isolate ST 2015-0188, 18 h. In short, it runs like this: as §1
Test [9] has as its system Staphylococcus aureus. Put plainly: Antibacterial activity against daptomycin-resistant Staphylococcus aureus isolate ST 2015-0989 after 18 hrs by broth microdilution assay. To be noted: isolate ST 2015-0989, 18 h. The class given is functional. In short, it runs like this:
as §1

In test [10] the test system is Enterococcus faecium. Put plainly: Antibacterial activity against Enterococcus faecium isolate 015205261801 after 18 hrs by broth microdilution assay. It counts as functional. Conditions: isolate 015205261801, 18 h. In short, it runs like this:
as §3

For test [11], the system named is Staphylococcus aureus. In words: Antibacterial activity against Staphylococcus aureus ATCC 25923 after 18 hrs by broth microdilution assay. It counts as functional. To be noted: ATCC 25923, 18 h. In short, it runs like this:
as §1

Test [12] has as its system Listeria monocytogenes. In words: Antibacterial activity against Listeria monocytogenes isolate 015181840701 after 18 hrs by broth microdilution assay. The class given is functional. Conditions: isolate 015181840701, 18 h. Summed up: as §2
Test [13] concerns Staphylococcus aureus. Put plainly: Antibacterial activity against methicillin-resistant Staphylococcus aureus isolate HT 2004-0012 after 18 hrs by broth microdilution assay. The class given is functional. To be noted: isolate HT 2004-0012, 18 h. In short, it runs like this:
as §1

In test [14] the test system is Enterococcus faecium. In words: Antibacterial activity against […] Enterococcus faecium isolate 0151850763 after 18 hrs by broth microdilution assay. It counts as functional. Conditions: isolate 0151850763, 18 h. In short, it runs like this:
as §3

In test [15] the test system is Listeria monocytogenes. Put plainly: Antibacterial activity against Listeria monocytogenes CIP 103575 after 18 hrs by broth microdilution assay. Conditions: CIP 103575, 18 h. It counts as functional. Summed up: as §2
The test system of test [16] is Staphylococcus aureus. In words: Antibacterial activity against methicillin-resistant Staphylococcus aureus isolate HT 2002-0417 after 18 hrs by broth microdilution assay. It counts as functional. Conditions: isolate HT 2002-0417, 18 h. Summed up: as §1
The test system of test [17] is Listeria monocytogenes. Put plainly: Antibacterial activity against Listeria monocytogenes isolate 015189074801 after 18 hrs by broth microdilution assay. To be noted: isolate 015189074801, 18 h. It counts as functional. Summed up: as §2
The test system of test [18] is Listeria monocytogenes. In words: Antibacterial activity against Listeria monocytogenes isolate 015170199001 after 18 hrs by broth microdilution assay. The class given is functional. To be noted: isolate 015170199001, 18 h. Summed up:
as §2

The test system of test [19] is Enterococcus faecalis. Put plainly: Antibacterial activity against Enterococcus faecalis isolate 015206179901 after 18 hrs by broth microdilution assay. The class given is functional. To be noted: isolate 015206179901, 18 h. Summed up: as §2
Test [20] has as its system Enterococcus faecium. Put plainly: Antibacterial activity against Enterococcus faecium isolate 015205731401 after 18 hrs by broth microdilution assay. It counts as functional. To be noted: isolate 015205731401, 18 h. In short, it runs like this:
as §2

Test [21] has as its system Enterococcus faecalis. In words: Antibacterial activity against Enterococcus faecalis ATCC 29212 after 18 hrs by broth microdilution assay. It counts as functional. To be noted: ATCC 29212, 18 h. Summed up:
as §2

Test [22] concerns Staphylococcus aureus. In words: Antibacterial activity against methicillin-resistant Staphylococcus aureus Mu3 after 18 hrs by broth microdilution assay. Conditions: Mu3, 18 h. It counts as functional. In short, it runs like this: as §1
The test system of test [23] is Staphylococcus aureus. Put plainly: Bactericidal activity against Staphylococcus aureus ATCC 29213 after 18 hrs by broth microdilution assay. The class given is functional. Summed up: (§4)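 MBC is the lowest concentration giving at least 99.9% reduction of the initial inoculum. Values are in mmol/L.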
Test [24] has as its system Listeria monocytogenes. In words: Bactericidal activity against Listeria monocytogenes CIP 103575 after 18 hrs by broth microdilution assay. The class given is functional. In short, it runs like this: as §4
Test [25] concerns Enterococcus faecalis. Put plainly: Bactericidal activity against Enterococcus faecalis ATCC 29212 after 18 hrs by broth microdilution assay. It counts as functional. Summed up:
as §4

Here are results for two compounds from ChEMBL document CHEMBL4004832, “Synthesis, surfactant properties and antimicrobial activities of methyl glycopyranoside ethers” (2017).

SMILES strings stand for the structures. ≈ marks a conversion by molar mass, not a printed value.

Consider `CCCCCCCCCCCCOC[C@H]1O[C@H](OC)[C@H](O)[C@@H](O)[C@H]1O`, for which the MIC in [1], in [2], in test [3], in test [4], in test [5] and in test [7] was above 710 µM in each case. Also, the MIC – broadly, the least concentration at which growth counts as inhibited – in test [8] is above 710 µM; in test [9], above 710 µM; in test [10] it was 20 µM (≈ 7.25 µg/mL); in test [11], above 710 µM; in [12], 180 µM (≈ 65.3 µg/mL); in test [13], above 710 µM. The MIC in [14] was 350 µM (≈ 127 µg/mL); in [15], 180 µM (≈ 65.3 µg/mL); in test [16], above 710 µM; in test [17], 180 µM (≈ 65.3 µg/mL); in test [18] it was 180 µM (≈ 65.3 µg/mL); in test [19], 180 µM (≈ 65.3 µg/mL). In addition, the minimal inhibitory concentration (MIC) in test [20] was 90 µM (≈ 32.6 µg/mL); in test [21], 180 µM (≈ 65.3 µg/mL); in test [22], above 710 µM. In addition, the CMC in test [6] was 0.47 mmol/L.
For the compound `CCCCCCCCCCOC[C@H]1O[C@H](OC)[C@H](O)[C@@H](O)[C@@H]1O`, the MIC in test [4] was 2000 µM (≈ 669 µg/mL); in [15], 500 µM (≈ 167 µg/mL); in test [21] it was 500 µM (≈ 167 µg/mL). The “MBC<=99.9” value came to 2 mM (≈ 669 µg/mL) in [23], 0.5 mM (≈ 167 µg/mL) in test [24] and 0.5 mM (≈ 167 µg/mL) in test [25]. Besides, in test [6], the CMC is 0.277 mmol/L.
